The species entered for data set [1] is Sus scrofa. Description: Compound was evaluated for the rate of hydrolysis by renal dipeptidase relative to hog renal dipeptidase. In kind it is ADME. As to conditions: pig; in the assay text read “relative to imipenem” for “relative to hog renal dipeptidase”. The gist of the method:
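Purified hog renal dipeptidase. Substrate was 0.10 mM carbapenem in 50 mM MOPS, pH 7.1, freshly prepared. λmax and ε came from the UV difference spectrum before and after β-lactam cleavage by hydroxylamine at 25 °C. Spontaneous absorbance change was followed at 25 °C, then enzyme was added to give ≥10^-4 AU/s. The corrected rate was converted to nmol min^-1 (mL enzyme)^-1 and expressed relative to imipenem.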

The test system of data set [2] is Escherichia coli. Description: Compound was tested in vitro for antibacterial activity against Escherichia coli A-15119. It counts as functional. The gist of the method: (§1)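 MIC by serial 2-fold dilution in Mueller-Hinton agar, or in broth. Agar surface or broth was inoculated with an appropriately diluted 18–24-h broth culture. Incubation was 37 °C for 17 h. The MIC was the lowest concentration that inhibited visible growth.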

For data set [3], the system named is Enterobacter cloacae. In words: Compound was tested in vitro for antibacterial activity against Enterobacter cloacae A-9695. It counts as functional. The essentials: as §1
Data set [4] relates to Pseudomonas aeruginosa. Description: Compound was tested in vitro for antibacterial activity against Pseudomonas aeruginosa. It counts as functional. The gist of the method: as §1
Data set [5] concerns Proteus vulgaris. Description: Compound was tested in vitro for antibacterial activity against Proteus vulgaris A-21559. In kind it is functional. The essentials: as §1
In data set [6] the test system is Serratia marcescens. Description: Compound was tested in vitro for antibacterial activity against Serratia marcescens A-20019. In kind it is functional. The gist of the method:
as §1

Data set [7] concerns Staphylococcus aureus. In words: (§2) Compound was tested in vitro for antibacterial activity against Staphylococcus aureus, pen-res A-9606. In kind it is functional. The gist of the method:
as §1

The test system of data set [8] is Staphylococcus aureus. Described as §2. It counts as functional, staphylococcus aure. The gist of the method:
as §1

Values after ≈ are worked out from the molar mass of the structure shown.

Usually MIC stands for the lowest concentration that inhibits growth of the organism. `Cc1c(CSC2=C(C(=O)[O-])N3C(=O)[C@H](C(C)O)C3C2)ccc[n+]1C` (some centres not stated): the Relative rate in data set [1] is reported as 0.4. Further, the MIC came to 8 ng/mL (≈ 0.023 µM) in data set [2]; 0.016 µg/mL (≈ 0.0459 µM) in data set [3]; 0.5 µg/mL (≈ 1.44 µM) in data set [4]; 0.03 µg/mL (≈ 0.0861 µM) in data set [5]; 0.03 µg/mL (≈ 0.0861 µM) in data set [6]; 0.016 µg/mL (≈ 0.0459 µM) in data set [7].

Take `CC(O)[C@H]1C(=O)N2C(C(=O)[O-])=C(SCc3n(C)cc[n+]3C)[C@H](C)C12` (some centres not stated): the Relative rate in data set [1] is listed as 0.003. In addition, the MIC came to 4 ng/mL (≈ 0.0114 µM) in data set [2]; 0.06 µg/mL (≈ 0.171 µM) in data set [3]; 1 µg/mL (≈ 2.85 µM) in data set [4]; 0.016 µg/mL (≈ 0.0455 µM) in data set [5]; 0.03 µg/mL (≈ 0.0854 µM) in data set [6]; 0.008 µg/mL (≈ 0.0228 µM) in data set [7].

The molecule `C[C@@H](O)[C@H]1C(=O)N2C(C(=O)O)=C(SCCN=CN)C[C@H]12` [IMIPENEM ANHYDROUS] came in with a Relative rate in data set [1] of 1. Further, the MIC in data set [2] came to 16 ng/mL (≈ 0.0534 µM); in data set [3], 0.06 µg/mL (≈ 0.2 µM); in data set [4], 0.25 µg/mL (≈ 0.835 µM); in data set [5], 0.03 µg/mL (≈ 0.1 µM); in data set [6], 0.03 µg/mL (≈ 0.1 µM); in data set [7], 0.008 µg/mL (≈ 0.0267 µM).

As to `CC(O)[C@H]1C(=O)N2C(C(=O)[O-])=C(SCc3cc[n+](C)cc3)CC12` (some centres not stated), in data set [1], the Relative rate is 0.84. Besides, the MIC in data set [2] was found to be 30 ng/mL (≈ 0.0897 µM); in data set [4], 0.5 µg/mL (≈ 1.5 µM); in data set [5], 0.03 µg/mL (≈ 0.0897 µM); in data set [6], 0.13 µg/mL (≈ 0.389 µM); in data set [7], 0.016 µg/mL (≈ 0.0478 µM).

`Cc1c(CSC2=C(C(=O)[O-])N3C(=O)[C@H](C(C)O)C3[C@H]2C)ccc[n+]1C` (some centres not stated) registered a Relative rate in data set [1] of 0.01. For the same molecule, the MIC in data set [2] was found to be 4 ng/mL (≈ 0.011 µM); in data set [3] it was 0.016 µg/mL (≈ 0.0441 µM); in data set [4], 2 µg/mL (≈ 5.52 µM); in data set [5], 0.03 µg/mL (≈ 0.0828 µM); in data set [6], 0.16 µg/mL (≈ 0.441 µM); in data set [7] it was 0.016 µg/mL (≈ 0.0441 µM).

In turn, `CC(O)[C@H]1C(=O)N2C(C(=O)[O-])=C(SCc3cc[n+](C)cc3)[C@H](C)C12` (some centres not stated) had a Relative rate in data set [1] of 0.02. Moreover, the MIC is 16 ng/mL (≈ 0.0459 µM) in data set [2]; 0.06 µg/mL (≈ 0.172 µM) in data set [3]; 0.5 µg/mL (≈ 1.44 µM) in data set [4]; 0.03 µg/mL (≈ 0.0861 µM) in data set [5]; 0.03 µg/mL (≈ 0.0861 µM) in data set [6]; 0.016 µg/mL (≈ 0.0459 µM) in data set [7].

As to `CC(O)[C@H]1C(=O)N2C(C(=O)[O-])=C(SCc3n(C)cc[n+]3C)CC12` (some centres not stated), the Relative rate in data set [1] is given as 0.2. For the same molecule, the MIC was found to be 8 ng/mL (≈ 0.0237 µM) in data set [2]; 0.03 µg/mL (≈ 0.0889 µM) in data set [3]; 2 µg/mL (≈ 5.93 µM) in data set [4]; 0.008 µg/mL (≈ 0.0237 µM) in data set [5]; 4 ng/mL (≈ 0.0119 µM) in data set [8]; 0.016 µg/mL (≈ 0.0474 µM) in data set [6].

In the case of `CC(O)[C@H]1C(=O)N2C(C(=O)O)=C(SCc3nccn3C)[C@H](C)C12` (some centres not stated), the Relative rate in data set [1] worked out at 0.94. Besides, the MIC was determined as 8 ng/mL (≈ 0.0237 µM) in data set [2]; 0.016 µg/mL (≈ 0.0474 µM) in data set [3]; 16 µg/mL (≈ 47.4 µM) in data set [4]; 0.016 µg/mL (≈ 0.0474 µM) in data set [5]; 0.016 µg/mL (≈ 0.0474 µM) in data set [6]; 0.016 µg/mL (≈ 0.0474 µM) in data set [7].

Regarding `CC(O)[C@H]1C(=O)N2C(C(=O)O)=C(SCc3ccncc3)CC12` (some centres not stated), the Relative rate in data set [1] is recorded as 3.84. The MIC is 30 ng/mL (≈ 0.0936 µM) in data set [2]; 0.5 µg/mL (≈ 1.56 µM) in data set [3]; 32 µg/mL (≈ 99.9 µM) in data set [4]; 0.03 µg/mL (≈ 0.0936 µM) in data set [5]; 0.13 µg/mL (≈ 0.406 µM) in data set [6]; 0.03 µg/mL (≈ 0.0936 µM) in data set [7].
